# Source: PubChem (several laboratories)
# Sampled rows, rich in hits. Any-hit rate of the full collection: about 4.9%.
# CHT allo act: human CHT allosteric activation. B-score at 10 µM. 0.49% of 310,000 active. AID 488977. CHT-expressing cells, membrane potential dye, choline EC20; active compounds read high; LV-AA mutant CHT in HEK293 cells. Q9GZV3;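 active = initial fluorescence not abnormally high and integrated response B-score, plate-corrected, over 3 SD above library mean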
# HSF1 inh: HSF1 inhibition | AID 2098 | activity change, negative = inhibition, % at 7.5 µM (by protocol) | 0.77% of 300,000 active | NIH3T3-HGL HSE-luciferase, MG132-induced, luminescence 8 h; active compounds read low;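 active = more than half of replicate wells show activity change below -50%, luminescence cut by over half; inconclusive = some wells, but at most half, below -50%; inactive = no replicate well below -50%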;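 also: luciferase reports HSF-1 transcriptional activity via heat shock element; 0% = median of DMSO wells and -100% = zero luminescence signal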
# CHT inh: inhibits the human high affinity choline transporter. Q9GZV3. CHT-expressing cells, membrane potential dye, choline response; active compounds read low. B-score at 10 µM. 0.86% of 310,000 active. AID 488975;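 active = B-score over 3 SD under the library average, and starting fluorescence ratio not unusually high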;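 also: choline stimulus applied at its EC90 after an EC20 pre-addition; B-score computed on integrated fluorescence ratio after choline addition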
# PHOSPHO1 block: blocks human PHOSPHO1 phosphatase activity. recombinant PHOSPHO1, absorbance phosphatase assay. inhibition, % at 13.3 µM. 1.1% of 290,000 active. AID 1565; in the data active = inhibition above about 60%
# Target sequence (Q8TCT1 whole entry, looked up): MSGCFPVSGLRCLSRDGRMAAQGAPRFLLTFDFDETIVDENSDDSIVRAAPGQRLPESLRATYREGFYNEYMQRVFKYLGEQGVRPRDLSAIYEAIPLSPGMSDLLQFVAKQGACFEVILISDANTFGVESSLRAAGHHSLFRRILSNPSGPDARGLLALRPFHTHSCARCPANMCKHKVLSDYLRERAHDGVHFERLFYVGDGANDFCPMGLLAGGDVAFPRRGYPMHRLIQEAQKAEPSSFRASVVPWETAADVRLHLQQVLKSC
# HSF-1 act: increases HSF-1 driven luciferase reporter signal; NIH3T3-HGL HSF-1 luciferase reporter, MG132, 8 h; 100% = twice DMSO control signal; 1.7% of 300,000 active; activation, % at 9 µM;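 active = mean replicate activation of at least 50% with a set share of replicates each reaching 50%; inconclusive = only one of those two conditions met; inactive = mean below 50% and too few replicates reaching it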;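 also: 0% = median of the neutral control wells and 100% = twice that signal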
# Hep lipid drop: modulators of hepatic lipid droplet formation; AML12 mouse hepatocytes, oleate lipid droplets, BODIPY imaging; inhibition, % at 6.5 µM; 0.4% of 240,000 active; AID 1656;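 active = lipid droplet intensity inhibited by at least 50%, with more than 500 cells counted; inconclusive = wells with under 300 cells, treated as cytotoxic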
#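 Assay system: AML12 mouse liver cells | Compound: 6.5 µM single-point dosing | Schedule: Overnight exposure | Technique: Fluorescence imaging, 20x objective, two fields per well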
# * = called active by the depositor; i = inactive; ? = inconclusive; . = no result given.
SMILES,CHT allo act,HSF1 inh,CHT inh,PHOSPHO1 block,HSF-1 act,Hep lipid drop
Cc1ccc(S(=O)(=O)Nc2nc3ccccc3nc2NCc2ccco2)cc1,i,44,i,35,68*,-16
CC(=O)c1cccc(NC(=S)NC(=O)c2cccc(Cl)c2)c1,i,37,i,-16,56*,2
CCC(C(=O)OCC(=O)Nc1cc(Cl)ccc1Cl)c1ccccc1 (configuration not stated),i,-66*,i,-9,-74,-5
COc1ccc(-c2nn(-c3ccccc3)cc2/C=N/N2C(=O)CSC2=S)cc1,i,38,i,30,76*,13
C=CCN=C1S/C(=C\c2ccc(N(C)C)cc2)C(=O)N1CC=C,i,1,i,12,-8,12
Cc1cc(N2CCOCC2)nc2ccc(NC(=O)CCC(=O)N3CCCCC3)cc12,i,-1,i,7,-6,.
CC(=O)NCC(=O)NC1CC(C)(C)Cc2c1cnn2-c1ccccc1 (configuration not stated),i,-6,i,13,-4,9
COc1ccccc1OCCc1nnc(N)s1,i,5,i,3,-1,12
Cc1ccc(N(C(=O)c2csnn2)C(C(=O)NC2CCCC2)c2ccncc2)c(C)c1 (configuration not stated),i,43,i,46,61*,-17
O=C(COC(=O)Cc1c(Cl)cccc1Cl)Nc1ccc(OC(F)(F)F)cc1,i,-84*,i,-1,-86,10
O=C(NC(=S)Nc1cc([N+](=O)[O-])ccc1Cl)c1ccccc1,i,12,i,11,54*,10
Cc1ccc(NC(=O)N2CCCC(c3nc(-c4ccc(F)cc4)no3)C2)cc1 (configuration not stated),i,4,i,45,0,-21
Cc1cc(C(=O)CSc2nnc(-c3ccccc3F)o2)c(C)n1Cc1cccs1,i,-5,i,90*,2,.
CC(C)c1ccc(NC(=O)c2ccc3c(c2)CCN3S(C)(=O)=O)cc1,i,1,i,22,6,-2
O=C(Cc1cccc2ccccc12)N/N=C/c1ccc(Sc2cccc3cccnc23)o1,i,13,i,80*,0,0
O=C(Oc1coc(CSc2ncccn2)cc1=O)c1ccccc1[N+](=O)[O-],i,1,i,19,-7,-3
Cc1nc(-c2ccc(C(=O)Nc3ccc(F)cc3)cc2)cs1,i,19,i,21,67*,.
COC(=O)Cn1ncn2c(cc3oc(C)cc32)c1=O,i,2,i,66*,6,.
Cc1ccc(C)c(OCc2cc(C(=O)N3CCN(c4ccccc4)CC3)no2)c1,i,38,i,-2,56*,25
COc1cc(-n2c(=O)c3ccccc3n(Cc3ccccc3)c2=O)cc(OC)c1OC,i,-5,i,-71,17,2
Cc1ccc(S(=O)(=O)Nc2cccc3cccnc23)c([N+](=O)[O-])c1,i,161,i,28,220*,-22
Cc1oc(-c2ccccc2Cl)cc1-c1nn2c(-c3ccco3)nnc2s1,.,.,.,72*,.,.
Cc1ccccc1OCC(=O)Nc1ccc(S(=O)(=O)Nc2onc(C)c2C)cc1,i,-10,i,23,4,4
CC(=O)c1cccc(NC(=S)NC(=O)c2ccccc2)c1,i,22,i,-2,55*,-3
C#CCOCCOCCOCCNc1nc(N2CCN(C(=O)[C@H](CCC(=O)O)n3cc(C(N)CC(C)C)nn3)CC2)nc(N2CCN(C(=O)[C@H](CCC(=O)O)n3cc(C(N)[C@H](C)CC)nn3)CC2)n1 (some centres not stated),i,-4,i,-3,-13,13
SMILES,CHT allo act,HSF1 inh,CHT inh,PHOSPHO1 block,HSF-1 act,Hep lipid drop
Cc1ccc(C(=O)c2coc3c2C(=O)C(=O)c2ccccc2-3)cc1,i,7,i,85*,22,-29
S=C(Nc1ccc(Cl)cc1)c1nc2ccccc2s1,i,-26,i,-21,-36,.
N#C/C(=C\c1ccc(OCc2ccc(Cl)cc2)cc1)C(=O)Nc1cccc(C(=O)O)c1,i,64,i,35,120*,-23
CC1=C(C)NC(=S)SC1,i,-4,i,73*,-6,.
CC(=O)c1ccc(NC(=O)C2C3C=CC(O3)C2C(=O)O)cc1 (configuration not stated),i,11,i,5,58*,-10
Cc1ccc(C(=O)OCC(=O)Nc2sc3c(c2C#N)CCCC3)cc1NC(=O)c1ccco1,i,2,i,64*,15,-3
CS(=O)(=O)c1ccc(C(=O)NC2CCCCC2)cc1,i,-27,i,-12,-5,-6
CCc1ccc(CN(C)C(=O)c2cc(COc3ccc(OC)cc3Cl)on2)nc1,i,22,i,9,56*,7
COc1ccc(CN2CCC(=O)N([C@H](CO)c3ccccc3)CC2)cc1,i,-2,i,-7,10,.
Cc1ccc(C(=O)Nc2ccc3c(c2)C(=O)NC3=O)cc1,i,-57*,i,10,-66,12
CCCCN(CC)CCCNC(=S)Nc1ccc2nc(N3CCN(C)CC3)cc(C)c2c1,i,-9,i,37,-1,5
Cc1cc(C(=O)NCc2ccco2)cs1,i,-1,i,-4,1,12
Cc1ccc(Nc2nnc(SCC(=O)Nc3cccc(S(=O)(=O)NC4=NCCCCC4)c3)s2)cc1,i,31,i,-40,86*,8
COc1ccc(-n2nc([N+](=O)[O-])c(=NCCCN3CCCC3=O)n2O)cc1,i,-6,i,61*,-5,-19
Cc1cc(C)c(C(=O)NC2CC(C)(C)Cc3c2cnn3-c2ccccc2)o1 (configuration not stated),i,-5,i,23,7,5
CN1CCN(S(=O)(=O)c2cccc(C(=O)Nc3sc4c(c3C(N)=O)CCCC4)c2)CC1,i,-5,i,70*,-1,.
O=C(C[n+]1cccc(CNC(=O)c2ccc(OC(F)F)cc2)c1)Nc1ccc(F)cc1,i,-4,i,-10,4,39
O=C(CC(C(=O)NCc1ccccc1)c1nc2ccccc2c(=O)[nH]1)NCc1ccccc1 (configuration not stated),i,-6,i,36,2,5
Clc1nssc1=Nc1ccccc1,.,.,.,97*,.,-3
CCOC(=O)NC(=O)/C(C#N)=N/Nc1c(F)cccc1F,i,25,i,17,64*,0
COc1cccc2c1C(=O)c1ccc3ccccc3c1C2=O,i,16,i,87*,13,-8
